Source: ChEMBL document CHEMBL1145814, “Antiretroviral activity of semisynthetic derivatives of glycopeptide antibiotics” (J Med Chem, 2003)
Converted amounts (≈) assume the structure as drawn. “And” between values parts separate entries of the source, which are not always exact repeats. Equal values may be shown once.

Legend:
[1] = test system: Human immunodeficiency virus 1; test: Effective concentration of compound required to protect human T-lymphocytic cells against the cytopathogenicity of HIV-1; type: functional, organism-based
[2] = test system: L1210; test: Inhibitory concentration of compound against proliferation of murine lukemia cells L1210 was determined; type: functional, cell-based; settings: Mus musculus
Procedure, shortened: (§1)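 (5–7.5) × 10^4 cells per well were incubated with test compound at 37 °C in a humidified CO2 atmosphere. L1210 murine leukemia cells grew for 48 h, and CEM and Molt4/clone 8 human lymphocytes grew for 72 h. Cells were then counted with a Coulter counter. IC50 is the concentration inhibiting proliferation by 50%.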

[3] = test system: CCRF-CEM; test: Inhibitory concentration against proliferation of human T-lymphocytic (CEM) cells; type: functional, cell-based; procedure, shortened: as §1
[4] = test system: Human immunodeficiency virus 2; test: Concentration required to protect human T-lymphocytic cells against the cytopathogenicity of HIV-2; type: functional, organism-based
[5] = test system: MOLT-4; test: Inhibitory concentration of compound against proliferation of human T-lymphocytic cells MOLT-4/C8 was determined; type: functional, cell-based; procedure, shortened: as §1
[6] = species on record: Mus musculus; test: Minimal inhibitory concentration required to cause a microscopic detectable alteration of C3H/3T3 embryo murine fibroblast cell morphology; type: functional
Procedure, shortened: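 Uninfected C3H/3T3 murine embryo fibroblast cultures were exposed to test compound and checked microscopically for changes in cell morphology. The MIC is the concentration causing a microscopically detectable alteration of morphology.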

[7] = species on record: Mus musculus; test: Effective concentration of compound required to protect C3H/3T3 embryo murine fibroblasts against the MSV induced transformation; type: functional, organism-based
Procedure, shortened: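 Monolayer murine embryo fibroblast C3H/3T3 cultures were infected with Moloney murine sarcoma virus at 75 focus-forming units and cultured with test compound. Transformation was examined microscopically on day 6 postinfection. EC50 is the concentration protecting cells against MSV-induced transformation by 50%.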

SMILES	EC50 ([1]; Human immunodeficiency virus 1) [µM]	IC50 [2] [µM]	IC50 ([3]; Homo sapiens, CCRF-CEM) [µM]	EC50 ([4]; Human immunodeficiency virus 2) [µM]	IC50 [5] [µM]	MIC [6] [µM]	EC50 ([7]; Mus musculus, C3H/3T3) [µM]	EC50 [1] [µM]	IC50 ([3]; ccrf-cem) [µM]	EC50 [4]	EC50 [7] [µM]
CN[C@H](CC(C)C)C(=O)N[C@H]1C(=O)N[C@@H](CC(N)=O)C(=O)N[C@H]2C(=O)N[C@H]3C(=O)N[C@H](C(=O)N[C@H](C(=O)NCc4ccc(-c5ccccc5)cc4)c4cc(O)cc(O)c4-c4cc3ccc4O)[C@H](O[C@H]3C[C@](C)(N)[C@@H](O)[C@H](C)O3)c3ccc(cc3)Oc3cc2cc(c3O[C@@H]2O[C@H](CO)[C@@H](O)[C@H](O)[C@H]2O[C@H]2C[C@](C)(N)[C@@H](O)[C@H](C)O2)Oc2ccc(cc2Cl)[C@H]1O	> 10	41	35	> 10	34	4 (≈ 6.89 µg/mL)	> 0.8	–	–	–	–
CNC(=O)[C@@H]1NC(=O)C2NC(=O)C(NC(=O)C3NC(=O)C(CC(N)=O)NC(=O)C(NC(=O)C(CC(C)C)NC)C(O)c4ccc(c(Cl)c4)Oc4cc3cc(c4O)Oc3ccc(cc3)C2O)c2ccc(O)c(c2)-c2c1cc(O)c(CN1CCN(Cc3ccc(-c4ccccc4)cc3)CC1)c2O (some centres not stated)	4	> 100	> 100	5.5	> 100	> 100	12	–	–	–	–
CNC(=O)[C@@H]1NC(=O)C2NC(=O)C(NC(=O)C3NC(=O)C(CC(N)=O)NC(=O)C(N)C(O)c4ccc(c(Cl)c4)Oc4cc3cc(c4O)Oc3ccc(cc3)C2O)c2ccc(O)c(c2)-c2c1cc(O)c(CNC1C3CC4CC(C3)CC1C4)c2O (some centres not stated)	13	> 250	> 250	20	> 250	> 100	14	–	–	–	–
CNC(=O)[C@@H]1NC(=O)C2NC(=O)C(NC(=O)C3NC(=O)C4NC(=O)C(Cc5ccc(c(Cl)c5)Oc5cc3cc(c5O)Oc3ccc(cc3Cl)C2O)NC(=O)C(N)c2ccc(O)c(c2)Oc2cc(O)cc4c2)c2ccc(O)c(c2)-c2c(O)cc(O)cc21 (some centres not stated)	15	> 500	> 500	17	> 500	> 100	> 20	–	–	–	–
COC(=O)[C@@H]1NC(=O)C2NC(=O)C(NC(=O)C(NC(=O)OC(C)(C)C)c3cc(Oc4ccc(CC(NC(=O)OCc5ccccc5)C(=O)O)cc4Cl)c(O)c(c3)Oc3ccc(cc3Cl)C2O)c2ccc(O)c(c2)-c2c1cc(O)c(CNC1C3CC4CC(C3)CC1C4)c2O (some centres not stated)	17	95	240	11	122	> 100	26	–	–	–	–
O=C1NC2C(=O)NC3C(=O)NC4C(=O)NC(C(=O)N[C@@H](C(=O)O)c5cc(O)cc(O)c5-c5cc4ccc5O)C(O)c4ccc(c(Cl)c4)Oc4cc3cc(c4O)Oc3ccc(cc3Cl)CC1NC(=O)C(NC(=O)C13CC4CC(CC(C4)C1)C3)c1ccc(O)c(c1)Oc1cc(O)cc2c1 (some centres not stated)	10	33	83	4	39	100 (≈ 136 µg/mL)	11	–	–	–	–
CN(C)CCCNC(=O)[C@@H]1NC(=O)C2NC(=O)C(NC(=O)C3NC(=O)C4NC(=O)C(Cc5ccc(c(Cl)c5)Oc5cc3cc(c5O)Oc3ccc(cc3Cl)C2O)NC(=O)C(N)c2ccc(O)c(c2)Oc2cc(O)cc4c2)c2ccc(O)c(c2)-c2c1cc(O)c(CNC1C3CC4CC(C3)CC1C4)c2O (some centres not stated)	2.5	> 500	> 500	–	> 500	20 (≈ 28.9 µg/mL)	12	4	> 250	8 µM and 22 µM	–
NC1Cc2ccc(c(Cl)c2)Oc2cc3cc(c2O)Oc2ccc(cc2Cl)C(O)C2NC(=O)C(NC(=O)C3NC(=O)C(c3cc(O)cc(Oc4cc(C5NC(=S)N(c6ccccc6)C5=O)ccc4O)c3)NC1=O)c1ccc(O)c(c1)-c1c(cc(O)c(CNC3C4CC5CC(C4)CC3C5)c1O)[C@H](C(=O)O)NC2=O (some centres not stated)	13	73	242	17	> 250	> 100	2.9	–	–	–	–
CN[C@H](CC(C)C)C(=O)N[C@H]1C(=O)N[C@@H](CC(N)=O)C(=O)N[C@H]2C(=O)N[C@H]3C(=O)N[C@H](C(=O)N[C@H](C(=O)O)c4cc(O)c(CNCc5ccc(-c6ccc(Cl)cc6)cc5)c(O)c4-c4cc3ccc4O)[C@H](O[C@H]3C[C@](C)(N)[C@@H](O)[C@H](C)O3)c3ccc(cc3)Oc3cc2cc(c3O[C@@H]2O[C@H](CO)[C@@H](O)[C@H](O)[C@H]2O[C@H]2C[C@](C)(N)[C@@H](O)[C@H](C)O2)Oc2ccc(cc2Cl)[C@H]1O	22	136	106	> 50	72	> 20	> 4	–	–	–	–
COC(=O)[C@@H]1NC(=O)C2NC(=O)C(NC(=O)C(N)c3cc(Oc4ccc(CC(NC(=O)OCc5ccccc5)C(=O)O)cc4Cl)c(O)c(c3)Oc3ccc(cc3Cl)C2O)c2ccc(O)c(c2)-c2c1cc(O)c(CNC1C3CC4CC(C3)CC1C4)c2O (some centres not stated)	17	181	> 250	37	> 250	> 100	39	–	–	–	–
CNC1C(=O)NC2Cc3ccc(cc3)Oc3cc4cc(c3OC3OC(C(=O)O)C(O)C(O)C3N)Oc3ccc(cc3Cl)C(O)C3NC(=O)C(NC(=O)C4NC(=O)C(NC2=O)c2cc(cc(O)c2Cl)Oc2cc1ccc2O)c1ccc(O)c(c1)-c1c(O)cc(O)cc1[C@H](C(=O)O)NC3=O (some centres not stated)	115	> 500	> 500	> 250	> 500	> 100	> 100	–	–	–	–
CCCCc1ccc(CN2CCN(Cc3c(O)cc4c(c3O)-c3cc(ccc3O)C3NC(=O)C5NC(=O)C6NC(=O)C(Cc7ccc(c(Cl)c7)Oc7cc5cc(c7O)Oc5ccc(cc5Cl)C(O)C(NC3=O)C(=O)N[C@H]4C(=O)NCCCN(C)C)NC(=O)C(N)c3ccc(O)c(c3)Oc3cc(O)cc6c3)CC2)cc1 (some centres not stated)	3	29	> 500	–	108	20 (≈ 30.5 µg/mL)	2.4	4	> 250	5 µM and 13 µM	3.5
CNC(=O)[C@@H]1NC(=O)C2NC(=O)C(NC(=O)C3NC(=O)C(CC(N)=O)NC(=O)C(NC(=O)C(CC(C)C)N(C)C(=O)OC(C)(C)C)C(O)c4ccc(c(Cl)c4)Oc4cc3cc(c4O)Oc3ccc(cc3)C2O)c2ccc(O)c(c2)-c2c1cc(O)c(CN1CCN(Cc3ccc(-c4ccccc4)cc3)CC1)c2O (some centres not stated)	4	84	> 100	3.5	> 100	20 (≈ 29.7 µg/mL)	> 4	–	–	–	–
CNC1C(=O)NC2Cc3ccc(cc3)Oc3cc4cc(c3O)Oc3ccc(cc3Cl)C(O)C3NC(=O)C(NC(=O)C4NC(=O)C(NC2=O)c2cc(cc(O)c2Cl)Oc2cc1ccc2O)c1ccc(O)c(c1)-c1c(O)cc(O)cc1[C@H](C(=O)O)NC3=O (some centres not stated)	40	> 500	> 500	> 50	> 500	> 100	82	–	–	–	–
NCCCCCCNC(=O)[C@@H]1NC(=O)C2NC(=O)C(NC(=O)C3NC(=O)C4NC(=O)C(Cc5ccc(c(Cl)c5)Oc5cc3cc(c5O)Oc3ccc(cc3Cl)C2O)NC(=O)C(N)c2ccc(O)c(c2)Oc2cc(O)cc4c2)c2ccc(O)c(c2)-c2c(O)cc(O)cc21 (some centres not stated)	15	> 500	> 500	17	> 500	20 (≈ 25.9 µg/mL)	> 4	–	–	–	–
NC1C(=O)NC2Cc3ccc(c(Cl)c3)Oc3cc4cc(c3O)Oc3ccc(cc3Cl)C(O)C3NC(=O)C(NC(=O)C4NC(=O)C(NC2=O)c2cc(O)cc(c2)Oc2cc1ccc2O)c1ccc(O)c(c1)-c1c(O)cc(O)cc1[C@H](C(=O)O)NC3=O (some centres not stated)	17	> 500	> 500	20	> 500	> 100	25	–	–	–	–
